# From PubChem
# PAFAH1B2 inh – blocks human PAF acetylhydrolase 1b catalytic subunit 2; P68402; recombinant PAFAH1B2, FP-rhodamine activity probe, fluorescence polarization; inhibition, % at 3.39 µM; actives 1.2% (n = 340,000); AID 492953;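 active means inhibition above the mean of all tested compounds plus 3 SD, cut at about 24% in these data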
# Target sequence (P68402 whole entry, looked up): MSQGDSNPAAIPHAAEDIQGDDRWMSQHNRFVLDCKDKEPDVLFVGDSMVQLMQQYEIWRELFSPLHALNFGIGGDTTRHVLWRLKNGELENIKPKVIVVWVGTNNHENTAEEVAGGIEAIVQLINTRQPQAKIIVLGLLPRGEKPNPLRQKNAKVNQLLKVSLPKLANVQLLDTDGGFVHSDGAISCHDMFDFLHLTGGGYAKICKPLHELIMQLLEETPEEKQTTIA
# TDP2 absorb – blocks human TDP2 phosphodiesterase activity; O95551; recombinant TDP2, T5PNP hydrolysis, p-nitrophenol absorbance 415 nm; inhibition, % at 12.8 µM; actives 0.34% (n = 370,000); AID 720702;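 active means inhibition above the mean of all tested compounds plus 3 SD, set per campaign, cut at about 25% in these data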
#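 System – recombinant human TDP2 · Quantity – TDP2 enzyme at 120 nM final · Doses – single concentration, 12.8 µM nominal, with 1% DMSO · Incubation – 2 h at 37 °C · Measured by – epi absorbance of p-nitrophenol freed from T5PNP by hydrolysis · Read-out – % inhibition relative to enzyme-containing and enzyme-free wells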
# PAFAH2 inh – PAFAH2 (human) inhibition; actives 0.99% (n = 340,000); recombinant PAFAH2, FP-rhodamine activity probe, fluorescence polarization; AID 492956; inhibition, % at 3.39 µM; Q99487;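 active means inhibition above the mean over all tested compounds plus 3 SD, cut at about 30% in these data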;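 further: inhibitors block probe labeling of enzyme so polarization drops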
# Apaf1 inhib – inhibitors of human Apaf-1 apoptosome; O14727; reconstituted apoptosome caspase-3 activity, DEVD-Rh110 fluorescence; inhibition, % at 20 µM; actives 0.71% (n = 330,000); AID 489030; active means inhibition of at least 40% at 20 µM
#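 Material: reconstituted apoptosome with Apaf-1, cytochrome c, caspase-9, procaspase-3, dATP. Technique: Rh110 fluorescence intensity. Buffer or medium: pH 7.5 Hepes buffer with CHAPS, BSA, DTT. Times: 30 min plus 50 min, RT.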
# PAFAH1B3 FP inh – inhibitors of human PAFAH1B3; recombinant PAFAH1B3, FP-rhodamine probe, fluorescence polarization; inhibition, % at 3.39 µM; actives 0.28% (n = 340,000); AID 492972;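 active means inhibition above the screen-wide average of all tested compounds plus 3 SD, cut at about 25% in these data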
# Target sequence (Q15102 whole entry, looked up): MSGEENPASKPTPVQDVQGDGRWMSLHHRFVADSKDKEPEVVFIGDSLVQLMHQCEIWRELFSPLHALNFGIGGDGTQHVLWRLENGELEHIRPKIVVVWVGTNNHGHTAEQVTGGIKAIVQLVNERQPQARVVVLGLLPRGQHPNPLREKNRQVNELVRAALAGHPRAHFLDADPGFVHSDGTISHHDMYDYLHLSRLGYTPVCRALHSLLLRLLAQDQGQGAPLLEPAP
# Apaf-1 inh conf – Apaf-1 inhibition, single-dose confirmed | reconstituted apoptosome, caspase-3 DEVD-Rh110 fluorescence | AID 504614 | actives 25% (n = 1,800) | shares compounds with Apaf1 inhib | inhibition, % at 20 µM;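 active means mean inhibition of at least 40% at 20 µM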
# Rh110 quench – Rh110 signal interference in Apaf-1 inhibitor counter-screen | activation (fluorescence interference), % at 20 µM | Rh110 fluorescence interference, quenched caspase reaction | shares compounds with Apaf1 inhib | 1,800 tested, under 10 active;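 active means signal rise of 40% or more at 20 µM, treated as a fluorescence artifact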
# Apaf1 inh interf – Apaf-1 inhibitor counter-screen fluorescence artifact; shares compounds with Apaf1 inhib; fluorescence interference counterscreen, Apaf-1 assay format; IC50, µM; 460 tested, under 10 active; AID 588538; call rule not given here
# Numbers stand for hits; i = inactive; nt = no result shown. This is a sample that favours compounds with a hit; in the whole collection about 2.3% have one here.
SMILES,PAFAH1B2 inh,TDP2 absorb,PAFAH2 inh,Apaf1 inhib,PAFAH1B3 FP inh,Apaf-1 inh conf,Rh110 quench,others
COc1ccc2c(c1)c1ccc3c(c1n2C)C(=O)C=CC3=O,44.8,i,35.8,71.2,31.0,57.5,i,Apaf1 inh interf=i
COC(=O)[C@]12C[C@H](CC(=O)NCCC(C)C)C(=O)N(Cc3ccc(Cl)cc3Cl)C1=C[C@H](C1CCCC1)O[C@@H]2C,nt,i,nt,nt,nt,nt,nt,
Cc1ccccc1N=Cc1cccc(O)c1O,i,nt,i,74,i,i,i,
CCOc1ccc(/C=C/[N+](=O)[O-])c2ccccc12,i,nt,i,80,i,i,i,
O=C(c1ccc(OCCN2CCCCC2)cc1)c1c(-c2ccc(O)cc2)sc2cc(O)ccc12,i,i,i,46.9,i,i,i,
COc1ccccc1-c1sc2cc3c(cc2c1-c1ccc(OCCN2CCCCC2)cc1)OCO3,i,i,i,59.4,i,i,i,
O=C(COC(=O)c1cc(Cl)ccc1Cl)NCCN1C(=O)CSC1=O,i,i,i,43,i,i,i,
O=C(O)c1ccc(N2C(=O)/C(=C/c3ccc(-c4ccc([N+](=O)[O-])cc4)o3)C=C2c2ccccc2)cc1,i,nt,i,52,i,i,i,
COc1ccc(CC(=O)Nc2ccc(-c3nc4cc(C)ccc4o3)c(O)c2)cc1OC,i,i,i,42,i,i,i,
COc1ccc(Cl)cc1NC(=O)C(C)N1CCN(C/C=C/c2ccccc2)CC1 (stereo unspecified),i,i,i,42.9,i,i,i,
COc1cc2sc(-c3ccccc3OC)c(-c3ccc(OCCN4CCCCC4)cc3)c2cc1OC,i,i,i,65.7,i,i,i,
CC1(c2ccc(OC(F)F)cc2)NC(=O)N(CC(=O)Nc2ccc(N3CCCCC3)cc2)C1=O (stereo unspecified),i,i,i,53,i,i,i,
CC(C)(C)c1ccc(C(=O)NNc2cc(N3CCCCC3)nc(N3CCCCC3)n2)cc1,i,i,i,73,i,44,i,Apaf1 inh interf=i
Clc1ccc(CN2CCN(N=Cc3ccncc3)CC2)cc1,nt,i,nt,nt,nt,nt,nt,
C[C@@H]1CCN(C2CC2)S(=O)(=O)c2ccc(N3CC[C@@H](O)C3)cc2O1,nt,i,nt,nt,nt,nt,nt,
O=C1NC(c2ccc(-c3ccccc3[N+](=O)[O-])o2)C(C(=O)c2ccc(F)cc2)C(O)(C(F)(F)F)N1 (stereo unspecified),i,i,i,51,i,i,i,
O=C(NCC1COc2ccccc2O1)c1ccc(NC(=O)c2cccc(F)c2F)cc1 (stereo unspecified),nt,i,nt,nt,nt,nt,nt,
COc1ccccc1N1C(C)=CC(=C(C#N)c2nc3ccccc3s2)C=C1C,i,i,i,56,i,i,i,
C#CCOCCOCCOCCNc1nc(N2CCOCC2)nc(N2CCN(C(=O)CCCCCCCCCCNC(=O)Cn3cc(CCCCCN)nn3)CC2)n1,i,i,i,i,i,nt,nt,
O=S(=O)(Nc1nc2ccccc2nc1NCc1ccco1)c1ccc(Cl)cc1,i,i,i,i,i,nt,nt,
O=C(COC(=O)c1cccs1)NC12CC3CC(CC(C3)C1)C2,i,i,i,i,i,nt,nt,
COCc1[nH]nc2c1C(c1cccc(C(F)(F)F)c1)N(c1ccc(OC)cc1)C2=O (stereo unspecified),nt,i,nt,nt,nt,nt,nt,
C[C@@H]1OC(C2CCCCC2)N(C)[C@H]2C[C@H]3c4[nH]c5cccc(-c6cccc(F)c6)c5c4CCN3C(=O)[C@@H]12 (stereo partly specified),nt,i,nt,nt,nt,nt,nt,
Cc1ccc(C(=O)N2CCCN(c3nc4cc5c(cc4cc3C#N)OCO5)CC2)cc1,i,i,i,67,i,i,i,
COc1cc(C=Nn2c(-c3cc(-c4ccccc4)n[nH]3)n[nH]c2=S)ccc1OC(C)=O,nt,i,nt,nt,nt,nt,nt,
CC(C)(C)OC(=O)NCc1cc(F)ccc1/C=C/S(=O)(=O)NCc1ccccc1,nt,i,nt,nt,nt,nt,nt,
